Active and inactive are the calls of the source. The rule behind the calls is not given here.
Tests used:
[1] = biological target: T1, Growth factor receptor-bound protein 2 (Homo sapiens, UniProt P62993); experiment: Binding affinity to Grb2-SH2 domain (unknown origin) expressed in Escherichia coli […] after 1 hr by fluorescence polarization assay; settings: in the assay text read “after 2 hrs” for “after 1 hr”
Summary of the method: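 GST-Grb2 SH2 domain expressed in E. coli BL21(DE3), glutathione-Sepharose purified. […] IC50 from four-parameter logistic fit of FP versus peptide concentration, three sets of experiments.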

[2] = Metabolic stability of the compound in human MDA-MB-468 cells assessed as protein-tyrosine phosphatase-mediated endogenous dephosphorylation incubated for 2 hrs; format: ADME, cell-based; settings: mda-mb-468, 2 h
[3] = biological target: Dual specificity mitogen-activated protein kinase kinase; MEK1/2 (Homo sapiens) (UniProt P36507+Q02750); experiment: Inhibition of MEK phosphorylation in EGF-stimulated human MDA-MB-468 cells incubated for 2 hrs followed by 10 mins EGF stimulation by Western blotting analysis
Dual specificity mitogen-activated protein kinase kinase; MEK1/2 (Homo sapiens), sequence (P36507 whole entry, looked up): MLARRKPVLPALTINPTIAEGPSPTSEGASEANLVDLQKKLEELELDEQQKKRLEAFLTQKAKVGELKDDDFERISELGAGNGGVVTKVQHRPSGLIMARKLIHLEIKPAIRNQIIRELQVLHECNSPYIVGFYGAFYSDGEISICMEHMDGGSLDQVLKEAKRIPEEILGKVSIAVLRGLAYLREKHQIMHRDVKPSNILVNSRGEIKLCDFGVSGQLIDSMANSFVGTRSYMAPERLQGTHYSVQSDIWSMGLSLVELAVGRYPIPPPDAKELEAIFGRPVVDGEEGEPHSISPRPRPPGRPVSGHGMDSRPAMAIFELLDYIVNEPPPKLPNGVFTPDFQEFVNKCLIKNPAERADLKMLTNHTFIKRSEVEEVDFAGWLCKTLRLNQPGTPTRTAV
Dual specificity mitogen-activated protein kinase kinase; MEK1/2 (Homo sapiens), sequence (Q02750 whole entry, looked up): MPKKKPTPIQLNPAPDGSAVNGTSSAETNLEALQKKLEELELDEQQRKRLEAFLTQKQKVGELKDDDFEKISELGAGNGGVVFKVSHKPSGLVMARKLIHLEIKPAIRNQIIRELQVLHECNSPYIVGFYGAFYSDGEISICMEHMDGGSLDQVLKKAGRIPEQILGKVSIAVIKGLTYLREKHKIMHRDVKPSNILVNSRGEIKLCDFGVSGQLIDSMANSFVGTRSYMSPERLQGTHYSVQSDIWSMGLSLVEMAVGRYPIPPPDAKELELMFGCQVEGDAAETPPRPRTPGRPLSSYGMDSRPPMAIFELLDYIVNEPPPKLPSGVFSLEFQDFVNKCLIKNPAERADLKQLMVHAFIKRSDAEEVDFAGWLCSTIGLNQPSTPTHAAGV
Summary of the method: (§1)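 MDA-MB-468 cells grown to ~80% confluence, serum-starved 20 h, then given peptide at the indicated concentrations in serum-free medium for 2 h. EGF (50 ng/mL final) added for 10 min. Lysis in RIPA with protease/phosphatase inhibitors and 5 mM EDTA; ~20 μg protein run on 10% SDS-PAGE. Blots probed for phospho- and total MEK and ERK1/2, GAPDH loading control.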

[4] = Drug uptake in human HeLa cells assessed as cytosolic entry efficiency measured as fluorescence at 5 uM incubated for 2 hrs by flow cytometry relative to CPP9 (100%); format: ADME, cell-based
Summary of the method: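 HeLa cells seeded 24 h earlier, given 5 μM naphthofluorescein-labelled peptide in DMEM with 1% or 10% FBS, 37 °C, 2 h. Cells DPBS-washed, trypsinized, flow cytometry with 633-nm excitation, APC channel, 10,000 live-cell events gated. Signal read as cytosolic entry because NF is non-fluorescent in acidic compartments; mean ± SD of three independent experiments, relative to CPP9 (100%).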

[5] = biological target: Mitogen-activated protein kinase; ERK1/ERK2 (Homo sapiens) (UniProt P27361+P28482); experiment: Inhibition of ERK1/2 phosphorylation in EGF-stimulated human MDA-MB-468 cells incubated for 2 hrs followed by 10 mins EGF stimulation by Western blotting analysis; summary of the method: as §1
Mitogen-activated protein kinase; ERK1/ERK2 (Homo sapiens), sequence (P27361 whole entry, looked up): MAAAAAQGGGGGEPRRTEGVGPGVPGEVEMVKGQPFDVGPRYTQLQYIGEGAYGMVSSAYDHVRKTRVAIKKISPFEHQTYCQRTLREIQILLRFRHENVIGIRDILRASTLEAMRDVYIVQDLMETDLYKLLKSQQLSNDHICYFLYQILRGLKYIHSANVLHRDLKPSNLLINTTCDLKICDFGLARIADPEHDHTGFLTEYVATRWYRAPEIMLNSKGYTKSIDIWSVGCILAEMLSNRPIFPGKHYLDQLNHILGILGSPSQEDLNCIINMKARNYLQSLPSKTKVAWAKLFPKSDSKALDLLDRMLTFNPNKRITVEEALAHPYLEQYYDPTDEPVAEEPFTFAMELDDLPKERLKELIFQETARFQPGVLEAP
Mitogen-activated protein kinase; ERK1/ERK2 (Homo sapiens), sequence (P28482 whole entry, looked up): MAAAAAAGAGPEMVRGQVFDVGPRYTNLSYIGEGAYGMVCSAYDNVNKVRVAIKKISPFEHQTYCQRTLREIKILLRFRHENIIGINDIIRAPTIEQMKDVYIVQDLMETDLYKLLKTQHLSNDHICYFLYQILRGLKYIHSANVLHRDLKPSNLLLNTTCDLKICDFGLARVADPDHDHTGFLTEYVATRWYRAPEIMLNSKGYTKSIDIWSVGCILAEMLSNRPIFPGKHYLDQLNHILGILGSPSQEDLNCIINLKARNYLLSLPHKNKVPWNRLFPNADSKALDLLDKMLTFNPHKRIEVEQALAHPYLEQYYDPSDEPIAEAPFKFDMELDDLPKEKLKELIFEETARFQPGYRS

MDA-MB-468 = experiment: Effect on intracellular MEK expression in EGF-stimulated human MDA-MB-468 cells incubated for 2 hrs followed by 10 mins EGF stimulation by Western blotting analysis; format: functional, cell-based; summary of the method: as §1
[6] = biological target: T1, Growth factor receptor-bound protein 2; experiment: Binding affinity to Grb2-SH2 domain (unknown origin) expressed in Escherichia coli […] after 2 hrs by fluorescence polarization assay

| IC50 [1] [nM] | Stabilty [2] | inhibition [3] | RFU [4] [%] | inhibition [5] | IC50 [6] [nM] | SMILES | Activity (MDA-MB-468) |
| --- | --- | --- | --- | --- | --- | --- | --- |
| 400 | Unstable | Active | 49 | inactive |  | CC(C)[C@@H]1NC(=O)[C@H](Cc2ccc(OP(=O)(O)O)cc2)NC(=O)[C@H](CCCNC(=N)N)NC(=O)[C@H](CCCNC(=N)N)NC(=O)[C@@H]2CCCN2C(=O)[C@H]2CCCN2C(=O)[C@@H](CCCNC(=N)N)NC(=O)[C@H](Cc2ccc3ccccc3c2)NC(=O)[C@H](Cc2ccccc2)NC(=O)[C@H](CC(=O)NCCOCCOCC(=O)N[C@@H](CCCCNC(=O)c2ccc3c(c2)C(=O)OC32c3ccc4cc(O)ccc4c3Oc3c2ccc2cc(O)ccc32)C(N)=O)NC1=O | inactive |
|  |  | inactive | 2 |  | 100 | CC(C)[C@@H]1NC(=O)[C@H](Cc2ccc(OP(=O)(O)O)cc2)NC(=O)[C@H](CCCNC(=N)N)NC(=O)[C@H](CCCNC(=N)N)NC(=O)[C@@H]2CCCN2C(=O)[C@H]2CCCN2C(=O)[C@@H](C)NC(=O)[C@H](C)NC(=O)[C@H](Cc2ccccc2)NC(=O)[C@H](CC(=O)NCCOCCOCC(=O)N[C@@H](CCCCNC(=O)c2ccc3c(c2)C(=O)OC32c3ccc4cc(O)ccc4c3Oc3c2ccc2cc(O)ccc32)C(N)=O)NC1=O |  |
|  |  | inactive | 34 |  | > 10000 | CC(C)[C@@H]1NC(=O)[C@H](Cc2ccc(O)cc2)NC(=O)[C@H](CCCNC(=N)N)NC(=O)[C@H](CCCNC(=N)N)NC(=O)[C@@H]2CCCN2C(=O)[C@H]2CCCN2C(=O)[C@@H](CCCNC(=N)N)NC(=O)[C@H](Cc2ccc3ccccc3c2)NC(=O)[C@H](Cc2ccccc2)NC(=O)[C@H](CC(=O)NCCOCCOCC(=O)N[C@@H](CCCCNC(=O)c2ccc3c(c2)C(=O)OC32c3ccc4cc(O)ccc4c3Oc3c2ccc2cc(O)ccc32)C(N)=O)NC1=O |  |
|  |  |  | 32 |  |  | C[C@@H]1NC(=O)[C@H](C)NC(=O)[C@H](Cc2ccccc2)NC(=O)[C@H](CCCNC(=N)N)NC(=O)[C@@H](CCCNC(=N)N)NC(=O)[C@@H]2CCCN2C(=O)[C@H]2CCCN2C(=O)[C@H](CCCNC(=N)N)NC(=O)[C@H](Cc2ccc3ccccc3c2)NC(=O)[C@H](Cc2ccccc2)NC(=O)[C@H](C)NC(=O)[C@H](C)NC(=O)[C@H](CCC(=O)NCCOCCOCC(=O)N[C@@H](CCCCNC(=O)c2ccc3c(c2)C(=O)OC32c3ccc4cc(O)ccc4c3Oc3c2ccc2cc(O)ccc32)C(N)=O)NC(=O)[C@H](C)NC1=O |  |
|  |  |  | 51 |  |  | C[C@@H]1NC(=O)[C@H](C)NC(=O)[C@H](Cc2ccccc2)NC(=O)[C@H](CCCNC(=N)N)NC(=O)[C@H](CCCNC(=N)N)NC(=O)[C@@H]2CCCN2C(=O)[C@H]2CCCN2C(=O)[C@H](CCCNC(=N)N)NC(=O)[C@@H](Cc2ccc3ccccc3c2)NC(=O)[C@H](Cc2ccccc2)NC(=O)[C@H](C)NC(=O)[C@H](C)NC(=O)[C@H](CCC(=O)NCCOCCOCC(=O)N[C@@H](CCCCNC(=O)c2ccc3c(c2)C(=O)OC32c3ccc4cc(O)ccc4c3Oc3c2ccc2cc(O)ccc32)C(N)=O)NC(=O)[C@H](C)NC1=O |  |
|  |  |  | 4.1 |  |  | C[C@@H]1NC(=O)[C@H](C)NC(=O)[C@H](Cc2ccccc2)NC(=O)[C@H](CCCNC(=N)N)NC(=O)[C@H](CCCNC(=N)N)NC(=O)[C@H](C)NC(=O)[C@H](C)NC(=O)[C@@H](CCCNC(=N)N)NC(=O)[C@H](Cc2ccc3ccccc3c2)NC(=O)[C@H](Cc2ccccc2)NC(=O)[C@H](C)NC(=O)[C@H](C)NC(=O)[C@H](CCC(=O)NCCOCCOCC(=O)N[C@@H](CCCCNC(=O)c2ccc3c(c2)C(=O)OC32c3ccc4cc(O)ccc4c3Oc3c2ccc2cc(O)ccc32)C(N)=O)NC(=O)[C@H](C)NC1=O |  |
